The source of these data is ChEMBL document CHEMBL4312006, “A novel chalcone derivative as Nrf2 activator attenuates learning and memory impairment in a scopolamine-induced mouse model” (Eur J Med Chem, 2020).

Activity calls are given as the source filed them. The calls are words filed in the database; no cut-off is given here.

Data set [1] deals with T1, Nuclear factor erythroid 2-related factor 2 (Mus musculus) (UniProt Q60795).
T1 sequence (whole entry): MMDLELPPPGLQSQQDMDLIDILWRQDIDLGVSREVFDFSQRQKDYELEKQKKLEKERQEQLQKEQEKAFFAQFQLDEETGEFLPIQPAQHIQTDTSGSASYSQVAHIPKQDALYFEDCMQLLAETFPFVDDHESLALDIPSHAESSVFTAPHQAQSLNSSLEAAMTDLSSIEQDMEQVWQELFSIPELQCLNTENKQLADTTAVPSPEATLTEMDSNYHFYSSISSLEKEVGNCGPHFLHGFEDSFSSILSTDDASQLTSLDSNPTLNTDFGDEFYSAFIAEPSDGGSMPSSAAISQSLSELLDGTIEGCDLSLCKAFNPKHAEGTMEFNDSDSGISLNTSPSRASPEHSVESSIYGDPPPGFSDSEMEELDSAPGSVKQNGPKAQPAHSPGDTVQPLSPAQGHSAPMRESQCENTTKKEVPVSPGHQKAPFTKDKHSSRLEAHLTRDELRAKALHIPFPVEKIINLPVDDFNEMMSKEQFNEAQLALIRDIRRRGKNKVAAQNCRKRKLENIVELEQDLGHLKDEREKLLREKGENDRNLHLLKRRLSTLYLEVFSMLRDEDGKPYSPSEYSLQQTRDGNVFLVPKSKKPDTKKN
Description: Activation of NRF2 in mouse BV2 cells assessed reduction of LPS-stimulated TNF-alpha level preincubated for 3 hrs followed by LPS stimulation for 24 hrs by ELISA. In kind it is cell-based. The gist of the method: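 BV-2 cells pre-incubated with a range of compound concentrations for 3 h, then stimulated with 0.2 μg/mL LPS for 24 h. TNF-α or IL-6 in the culture medium quantified by sandwich ELISA kits. Compared with LPS-treated control by one-way ANOVA with Dunnett's test.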
(In general: An ELISA detects its analyte on a solid surface through an enzyme-linked reagent.)

For another data set, the species on record is Homo sapiens. The experiment in a line: Inhibition of H2O2-stimulated ROS production in […] BV2 cells at 10 uM preincubated for 24 hrs followed by H2O2 stimulation for 20 mins by DCFH-DA dye based assay. In kind it is functional, cell-based. Summed up:
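BV-2 microglial cells pretreated with 10 μM compound for 24 h, then exposed to a series of H2O2 concentrations for 20 min. Intracellular ROS measured by DCFH-DA fluorescence. One-way ANOVA with Tukey's test.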

For data set [2], the target named is T1, Nuclear factor erythroid 2-related factor 2 (Mus musculus). The experiment in a line: Activation of NRF2 in mouse BV2 cells assessed as inhibition of H2O2-induced reduction in SOD activity incubated for 6 hrs followed by H2O2 stimulation and measured after 18 hrs by WST-1 based assay. In kind it is cell-based. The gist of the method: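 BV-2 cells (1.0×10^6) treated with compound for 24 h, or for 6 h followed by 400 μM H2O2 for 18 h. Cells washed, sonicated in ice-cold PBS and centrifuged; supernatant assayed by WST-1/superoxide inhibition. Activity derived from the IC50 of the inhibition curve and given as U/mg protein (1 U = 50% inhibition of WST-1 reduction).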
In general terms: Tetrazolium assays rely on reduction of a dye to a coloured formazan, in cell work by metabolically active cells.

For data set [3] the target is unchanged. The experiment in a line: Activation of NRF2 in mouse BV2 cells assessed as increase in HO1 protein expression incubated for 12 hrs by Western blot analysis. In kind it is cell-based. The gist of the method:
(§1)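 BV-2 cells washed in ice-cold PBS and lysed on ice for 40 min in RIPA buffer with protease inhibitors. Nuclear fractions prepared separately. 10 μg protein run on SDS-PAGE and blotted to PVDF. Membranes blocked in 5% skim milk/TBST and probed overnight at 4 °C for Nrf2, HO-1, GCLM or SOD1. HRP secondary with ECL detection. Band densities normalised to Lamin B1 or β-actin.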

Data set [4] has as its system Mus musculus. The experiment in a line: Effect on mean number of arm entries in C57BL/6 mouse model of scopolamine-induced amnesia at 30 mg/kg, po administered for 5 days and measured on day 5 after 30 mins of scopolamine stimulation by Y-maze test. In kind it is ADME, organism-based. To be noted: in vivo. The gist of the method: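 Male C57BL/6N mice given 30 mg/kg/day compound in saline by gavage for 5 days. Scopolamine 2 mg/kg in saline given i.p. 30 min before testing on the last day. Mice handled daily for 7 days beforehand. Free exploration of a three-arm Y-maze for 10 min, with entries scored manually (all four paws). Alternation = consecutive entries into three different arms.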

Data set [5] has as its target T1, Nuclear factor erythroid 2-related factor 2 (Mus musculus). The experiment in a line: Activation of NRF2 in mouse BV2 cells assessed as increase in HO1 mRNA level at 0.1 to 10 uM incubated for 8 hrs by qRT-PCR analysis. In kind it is cell-based. The gist of the method:
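BV-2 microglia grown in RPMI 1640 with 10% FBS, 2.05 mM L-glutamine and penicillin-streptomycin at 37 °C, 5% CO2. Cells exposed to a range of compound concentrations for 8 h. Ho-1 or Gclm mRNA measured by qRT-PCR and expressed relative to untreated control. Means ± SEM, one-way ANOVA with Dunnett's test.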
In general terms: Quantitative PCR measures a nucleic acid by following its amplification.

Data set [6] has the same target. The experiment in a line: Activation of NRF2 in mouse BV2 cells assessed as increase in total NRF2 level at 0.1 to 10 uM incubated for 6 hrs by Western blot analysis. In kind it is cell-based. Summed up: as §1
The test system of data set [7] is BV-2. Description: Inhibition of H2O2-stimulated ROS accumulation in mouse BV2 cells preincubated for 24 hrs followed by H2O2 stimulation for 20 mins by DCFH-DA dye based fluorescence microscopy. In kind it is functional, cell-based. The gist of the method: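 BV-2 cells treated with a range of compound concentrations for 24 h at 37 °C. Loaded with 40 μM DCFH-DA for 40 min, then 300 μM H2O2 added for 20 min in the dark. Cells washed with PBS and DCF fluorescence imaged by digital microscopy.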

The target in data set [8] is T1, Nuclear factor erythroid 2-related factor 2 (Mus musculus). Description: Activation of NRF2 in mouse BV2 cells assessed as increase in nuclear NRF2 level at 10 uM incubated for 2 hrs by Western blot analysis. In kind it is cell-based. Summed up: as §1
In data set [9] the test system is Mus musculus. Description: Antioxidant activity in mouse assessed as inhibition of scopolamine-induced reduction in SOD activity at 30 mg/kg, po administered for 5 days and measured on day 5 by WST-1 based assay. In kind it is functional, organism-based. Summed up: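 Male C57BL/6N mice (10 weeks) dosed 30 mg/kg/day compound in saline by oral gavage for 5 days, with scopolamine 2 mg/kg i.p. Hippocampus homogenised in sucrose buffer (pH 7.4) and centrifuged 40 min at 4 °C. SOD activity in the supernatant measured by WST-1 kit and given as U/mg protein. One-way ANOVA with Tukey's test.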

The target of another data set is CYP2D6 (Homo sapiens, UniProt P10635). The experiment in a line: Inhibition of CYP2D6 (unknown origin) assessed as remaining activity relative to control. In kind it is ADME.
The target of data set [10] is T1, Nuclear factor erythroid 2-related factor 2 (Mus musculus). Description: Activation of NRF2 in mouse BV2 cells assessed as inhibition of LPS-stimulated iNOS expression preincubated for 3 hrs followed by LPS stimulation for 24 hrs by Western blot analysis. In kind it is cell-based. Summed up:
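LPS-stimulated BV-2 cells pretreated with compound for 3 h. iNOS immunoblot (1:500) on 10 μg RIPA lysate protein, detected by ECL. Densities normalised to β-actin or Lamin B1 and compared with LPS-treated control.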

Data set [11] concerns BV-2. The experiment in a line: Inhibition of H2O2-stimulated ROS production in mouse BV2 cells preincubated for 24 hrs followed by H2O2 stimulation for 20 mins by DCFH-DA dye based assay. In kind it is functional, cell-based. The gist of the method: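 BV-2 cells treated with a range of compound concentrations for 24 h at 37 °C. Loaded with 20 μM DCFH-DA for 40 min, then 200 μM H2O2 added for 20 min at 37 °C in the dark. DCF fluorescence read at ex 480 nm / em 530 nm. Compared with H2O2-treated control.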

In data set [12] the target is T1, Nuclear factor erythroid 2-related factor 2 (Mus musculus). The experiment in a line: Activation of NRF2 in mouse BV2 cells assessed as increase in GCLM protein expression incubated for 12 hrs by Western blot analysis. In kind it is cell-based. Summed up:
as §1

Sequence of CYP2D6 (P10635 whole entry): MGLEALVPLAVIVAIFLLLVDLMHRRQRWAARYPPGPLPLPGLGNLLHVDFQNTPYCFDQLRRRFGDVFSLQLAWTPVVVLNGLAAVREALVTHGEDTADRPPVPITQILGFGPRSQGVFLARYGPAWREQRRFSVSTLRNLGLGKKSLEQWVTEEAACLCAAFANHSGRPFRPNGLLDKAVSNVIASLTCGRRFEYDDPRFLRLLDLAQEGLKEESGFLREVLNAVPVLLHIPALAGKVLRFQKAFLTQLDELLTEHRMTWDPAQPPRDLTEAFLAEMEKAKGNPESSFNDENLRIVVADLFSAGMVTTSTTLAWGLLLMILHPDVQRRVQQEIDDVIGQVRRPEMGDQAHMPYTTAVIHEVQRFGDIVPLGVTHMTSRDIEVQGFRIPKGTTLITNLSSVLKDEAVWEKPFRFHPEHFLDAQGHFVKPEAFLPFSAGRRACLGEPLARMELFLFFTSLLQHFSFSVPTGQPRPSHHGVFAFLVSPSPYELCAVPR

In the case of `CN1CCN(C(=O)COc2ccc(C(=O)/C=C/c3ccccc3C(F)(F)F)cc2)CC1.Cl`, the Activity entry in data set [1], in [3], in data set [10] and in data set [12] was “Dose-dependent effect” throughout. Moreover, the inhibition result in the data set filed under Homo sapiens was “Active”. For the same compound, the Activity result (in data set [2]; in data set [5]; in data set [6]; in data set [8]; with Mus musculus [9]) was “Active” each time. The figures for the activity entry with Mus musculus [4] and at CYP2D6 were “Non-Toxic” and over 100%, respectively. Also, the inhibition entry with BV-2 [7] and with BV-2 [11] was “Dose-dependent effect” each time.
